GPR7 antagonist = antagonists of human GPR7 (neuropeptides B/W receptor 1); GPR7-expressing cells, fluorescence antagonist assay; inhibition, % at 4.4 µM; actives 1.1% (n = 290,000); AID 1861; in the data active means inhibition above about 16%, passing the limit was not always enough;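 further: cells stimulated with the agonist NPW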
OX1R antag-1 = blocks the human orexin 1 receptor; CHO/OX1R cells, Fluo-8 calcium fluorescence, orexin A; inhibition, % at 5 µM; AID 434989; actives 0.43% (n = 330,000); O43613;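 active means inhibition above its plate's threshold, mean inhibition of all tested compounds on the plate plus 3 SD, cut at about 37% in these data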
Target sequence (O43613 whole entry, looked up): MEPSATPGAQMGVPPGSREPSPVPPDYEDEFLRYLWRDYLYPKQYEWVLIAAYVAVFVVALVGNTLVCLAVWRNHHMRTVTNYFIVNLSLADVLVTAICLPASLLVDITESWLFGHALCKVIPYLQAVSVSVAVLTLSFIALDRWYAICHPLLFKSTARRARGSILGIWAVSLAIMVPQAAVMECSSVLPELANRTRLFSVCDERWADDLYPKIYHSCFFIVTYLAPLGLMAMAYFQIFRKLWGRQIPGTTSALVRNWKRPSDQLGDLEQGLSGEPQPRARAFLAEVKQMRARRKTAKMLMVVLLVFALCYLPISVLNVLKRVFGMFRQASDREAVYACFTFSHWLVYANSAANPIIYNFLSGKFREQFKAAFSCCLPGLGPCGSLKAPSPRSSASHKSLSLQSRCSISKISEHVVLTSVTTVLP
OX1R antag-2 = OX1R (human) antagonism; inhibition, % at 6.6 µM; O43613; OX1R-expressing cells, FRET antagonist read-out; actives 1.8% (n = 330,000); in the data active means inhibition mostly above about 38%, no sharp cut-off; inactive means mostly below about 40%
TAAR1 agonist = human TAAR1 agonism. Q96RJ0. CHO RD-HGA16 TAAR1, Fluo-8 calcium fluorescence; vehicle wells 0%, saturating PEA agonist 100%. activation, % at 3 µM. actives 0.99% (n = 360,000). AID 624467;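 active means activation above the mean activation of all test compounds in the run plus 3 SD, cut at about 38% in these data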
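Repeats: no replicates (n 1) | Material: CHO-derived RD-HGA16 cells with stable Gα16 and human TAAR1 | Technique: Kinetic Fluo-8 calcium fluorescence | Schedule: 17-24 h seeding, 75 min 37 °C dye, 30 min RT | Evaluation: % activation from peak over basal fluorescence ratio, DMSO-to-PEA scaled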
TAAR1 antagonist = antagonists of human TAAR1; AID 624466; Q96RJ0; inhibition, % at 3 µM; CHO RD-HGA16 TAAR1, Fluo-8 calcium fluorescence, antagonist; actives 1.5% (n = 360,000);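 active means inhibition above a per-plate cutoff, the mean inhibition of test compounds on that plate plus 3 SD, cut at about 49% in these data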
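Assay system: RD-HGA16 CHO cells with stable hTAAR1 and Gα16 / Reagent: EC80 β-phenethylamine stimulus / Doses: 3 µM, single point / Timing: dye loading 75 min at 37 °C, then 30 min room temperature / Measured by: Fluo-8 intracellular calcium dye fluorescence, real-time kinetic reads / Controls: vehicle wells and EC80 agonist wells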
CHO parental Ca = counter-screen: ATP calcium response change in parental CHO cells; parental CHO-K1, ATP-induced calcium, Fluo-8 fluorescence; inhibition, % at 5.6 µM; actives 0.63% (n = 330,000);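 active means inhibition above that plate's mean sample inhibition plus 3 SD, cut at about 26% in these data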
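Assay system: untransfected parental CHO cell line. Also added: ATP agonist challenge. Dosing: one dose, 5.6 µM nominal. Measured by: Fluo-8 fluorescence. Read-out: % inhibition. Benchmarks: ATP wells versus no-ATP DMSO wells. Repeats: no replicates.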
GPR7 antag cf = human GPR7 antagonism, confirmation assay; shares compounds with GPR7 antagonist; GPR7-expressing cells, calcium fluorescence antagonist mode; inhibition, % at 4.4 µM; actives 52% (n = 2,400); in the data active means inhibition above about 24%;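 further: stimulated with the GPR7 agonist NPW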
MCHR1 antagonist = counter-screen for GPR7 antagonists: antagonists of human MCHR1. inhibition, % at 4.4 µM. MCHR1-expressing cells, fluorescence antagonist assay. AID 2148. actives 62% (n = 2,400). shares compounds with GPR7 antagonist; in the data active means inhibition above about 22%
Hits are given with their value; . = inactive; / = not tested or not shown. In the library only some 4.6% were active in any assay of this set; here they are far more common.

SMILES	GPR7 antagonist	OX1R antag-1	OX1R antag-2	TAAR1 agonist	TAAR1 antagonist	CHO parental Ca	GPR7 antag cf	MCHR1 antagonist
COCCn1c(SCC(=O)N(C)c2ccccc2)nc2c([nH]c3ccccc32)c1=O	30.6	.	.	.	.	.	.	.
Nc1nonc1-n1nnc(C(=O)N/N=C/c2ccccc2Cl)c1-c1ccccc1	.	.	.	.	.	.	/	/
NCC(c1ccc(Cl)cc1Cl)c1c[nH]c2ccccc12 (stereo not drawn)	51	.	.	45	.	.	61	69
Cc1ccccc1NC(=O)Nc1ccc(C(F)(F)F)cc1	54.5	.	.	.	.	.	69.0	52.4
O=C(Nc1ccc2snnc2c1)Nc1cccc2ccccc12	36	.	58	.	.	27	40	77
Cc1cccc2cc(C(c3nnnn3CC3CCCO3)N3CCc4ccccc4C3)c(=O)[nH]c12 (stereo not drawn)	.	.	.	/	/	.	/	/
O=C(CCN1C(=O)/C(=C\c2ccccc2)SC1=S)N1CCCCC1	22	.	.	.	.	.	.	.
COC(=O)c1cc(-c2cc(OC)ccc2OC)nc2c1c(=O)n(C)c(=O)n2Cc1ccccc1	.	.	.	.	.	.	/	/
C=CCC1(CC=C)CCCN1C(=O)c1cc(COc2cncc(Cl)c2)on1	38.2	.	.	.	.	65.3	28.3	51.6
COc1ccc(F)cc1C(=O)C1CCCN(Cc2cn(C)c3ccccc23)C1 (stereo not drawn)	24	.	.	.	.	.	33	30
COC(=O)CC1(C(=O)OC)Oc2ccc(Br)cc2C(=O)N1c1cccc(Cl)c1Cl (stereo not drawn)	29.9	.	.	.	.	.	32.0	53.3
CNC(=O)C1C2C=CC3(O2)C1C(=O)N(C1CC1)C3C(=O)NCc1ccc(OC)cc1 (stereo not drawn)	25.1	.	.	.	.	.	.	.
CC(C)C(NC(=O)Nc1ccccc1)C(=O)Nc1cccc(S(=O)(=O)N(C)C)c1 (stereo not drawn)	.	.	.	.	.	.	/	/
CC(C)c1c(C(=O)N/N=C/c2ccc3c(c2)OCO3)nnn1-c1nonc1N	.	.	.	.	.	.	/	/
O=C(c1ccc(NS(=O)(=O)c2cccs2)cc1)N1CCCCC1	21	.	.	.	.	.	.	.
CC(CC(=O)Nc1ccc2c(c1)c(=O)n(C)n2Cc1ccc(F)cc1)C(F)(F)F (stereo not drawn)	/	/	/	.	.	/	/	/
CCOc1ccc(C(=O)Nc2ccc(N3CCN(C)CC3)cc2)cc1	.	.	.	.	.	.	/	/
O=c1nc2n(c3c4c(sc13)CCC4)CCC2	.	.	.	.	.	.	/	/
COc1ccccc1C(=O)Oc1ccc2ccc(=O)oc2c1	.	.	.	.	.	.	/	/
O=c1cc(Cl)c(-c2ccccc2)nn1Cc1ccc(Cl)cc1	.	.	.	.	.	.	/	/
CCCc1nnc2c(N(C)S(=O)(=O)c3ccc(C)cc3)nc3ccccc3n12	.	.	.	.	.	.	/	/
O=C(Nc1cccc(CNCCc2c[nH]c3ccccc23)c1)c1ccccc1Cl	46.5	.	.	49.4	.	.	54.4	51.2
CCOC(=O)C(C)On1c(-c2ccccc2)nc2ccc([N+](=O)[O-])cc21 (stereo not drawn)	/	.	.	.	.	.	/	.
Cc1cc(C)cc(NC(=O)c2nnn(Cc3cc(C)ccc3C)c2N)c1	50.6	80.3	.	/	/	67.6	86.7	91.3
Cc1sc(NC(=O)c2ccco2)c(CN2CCN(c3ccccn3)CC2)c1C	32	.	.	/	/	.	.	49
CC(=O)c1ccc(OCC(O)COc2ccc(C(C)=O)cc2)cc1	.	.	.	.	.	.	/	/
Cc1ccc(-c2nc3ccccc3s2)cc1S(=O)(=O)N1CCOCC1	.	.	.	.	.	.	/	/

Source: PubChem BioAssay (The Scripps Research Institute Molecular Screening Center)
